Screens deposited in PubChem BioAssay by Johns Hopkins Ion Channel Center.
The list is not random: actives were taken first. Their share in the collection is about 3.8%.
KCNK9 block: KCNK9 potassium channel inhibitors, primary screen, HEK293 cells, thallium flux; AID 488922, 2010; FluxOR thallium flux fluorescence; active compounds read low; B-score at 10 µM; Potassium channel subfamily K member 9 (Homo sapiens), Q9NPC2; 310,000 tested, 1.2% active;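 active means ratio B-score over 3 SD below the library mean, with starting fluorescence within 5 SD of its mean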;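 further: negative B-score means less thallium flux so channel inhibition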
KCNQ1 act: potentiators or activators of KCNQ1 channel, primary screen, cell-based, thallium flux, high-throughput; Potassium voltage-gated channel subfamily KQT member 1 (Homo sapiens), P51787; CHO-K1 KCNQ1, thallium flux FluxOR fluorescence; active compounds read high; B-score at 10 µM; 310,000 tested, 0.35% active; AID 2648, 2010;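 active means fluorescence ratio B-score, a plate-corrected score, at least three library SD, with initial intensity B-score within 5 SD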
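Material: CHO-K1 cells stably expressing KCNQ1. Medium: assay buffer for compound exposure, DMSO matched across wells. Reagent: K+/Tl+ depolarizing stimulus. Compound dosing: single-concentration screen. Times: 37 °C overnight plating, 90-min dark dye load, 20-min compound pretreatment. Technique: FluxOR Tl+ flux fluorescence.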
Kir21 block: inhibitors of mouse Kir2.1 inward-rectifier potassium channel. Inward rectifier potassium channel 2 (Mus musculus), P35561. HEK293-Kir2.1, FluxOR thallium flux fluorescence; active compounds read low. B-score at 10 µM. 310,000 tested, 0.85% active;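 active means fluorescence ratio B-score at or below minus 3 SD of library scores, with starting-brightness B-score within 2 SD, cut at about -4.2 in these data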;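 further: channel flux triggered by added potassium and thallium sulfate stimulus; B-score of peak minus minimum fluorescence over baseline after thallium stimulus; more negative B-score means stronger Kir2.1 block with less thallium influx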
Target sequence (P35561 whole entry, looked up): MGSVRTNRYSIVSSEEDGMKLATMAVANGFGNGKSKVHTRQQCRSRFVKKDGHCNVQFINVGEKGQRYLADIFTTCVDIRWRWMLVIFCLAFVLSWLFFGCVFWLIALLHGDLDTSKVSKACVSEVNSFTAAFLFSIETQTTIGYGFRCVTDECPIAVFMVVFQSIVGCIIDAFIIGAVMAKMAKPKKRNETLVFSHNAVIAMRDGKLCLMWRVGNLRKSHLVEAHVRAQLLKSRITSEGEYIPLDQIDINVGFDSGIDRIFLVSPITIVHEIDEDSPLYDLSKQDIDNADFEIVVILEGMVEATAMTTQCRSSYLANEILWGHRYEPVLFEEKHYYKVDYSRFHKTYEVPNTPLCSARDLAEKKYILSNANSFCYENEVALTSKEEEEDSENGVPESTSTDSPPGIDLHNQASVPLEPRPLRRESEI
hERG protect: hERG rescue from dofetilide block, primary screen, cell-based, CHO-hERG, FluxOR thallium flux, dofetilide IC70. activation (rescue from dofetilide block), less the hit threshold, % at 10 µM. 310,000 tested, 0.51% active. dofetilide IC70 present;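 active means activation above the mean of controls blocked by dofetilide plus 5 SD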;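 further: thallium influx through hERG after potassium depolarization seen as dye fluorescence rise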
KCNQ1 block: inhibitors of human KCNQ1 channel, primary screen, cell-based, thallium flux, high-throughput | Potassium voltage-gated channel subfamily KQT member 1 (Homo sapiens), P51787 | AID 2642, 2010 | 310,000 tested, 1.3% active | B-score at 10 µM | CHO-K1 KCNQ1, FluxOR thallium flux fluorescence; active compounds read high;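 active means compounds whose thallium flux B-score, printed positive for inhibition, exceeds three library SD while starting fluorescence stays within three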;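 further: channel opened by potassium depolarization with thallium stimulus after 20 min compound exposure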
KCNK3 block: human KCNK3 channel inhibitors, primary screen, CHO cells, FluxOR thallium flux, B-score | Potassium channel subfamily K member 3 (Homo sapiens), O14649 | FluxOR fluorescence; active compounds read low | B-score at 10 µM | 340,000 tested, 0.84% active;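 active means B-score under library mean minus 4 SD, starting fluorescence ratio at most library mean plus 5 SD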;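 further: more negative B-score means stronger inhibition of thallium flux through KCNK3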
* marks the source's active call; other numbers are inactive results; i = inactive; . = no result given.

SMILES | KCNK9 block | KCNQ1 act | Kir21 block | hERG protect | KCNQ1 block | KCNK3 block
O=C(O)CCC(=O)N1CCC(n2nnc3cc(C(F)(F)F)ccc32)CC1 | i | i | -0.4 | -5.6 | i | i
CCOC(=O)C(C)Sc1nc(-c2ccccc2)nc2ccccc12 (configuration not stated) | -7.63* | i | 1.2 | -15.9 | i | i
Cc1cc(NC(=O)c2sccc2C)n(-c2nc3ccccc3[nH]2)n1 | -7.03* | i | 1.82 | -6.1 | i | i
COc1ccc(C2NCCc3sccc32)cc1 (configuration not stated) | i | i | 1.54 | -0.8 | i | i
Cn1c(=N)n(CC(O)c2cccc3ccccc23)c2ccccc21 (configuration not stated) | i | i | -4.37* | -9.5 | i | i
CCOc1cc(N2CCOCC2)c(OCC)cc1NC(=O)CCC1CCCC1 | i | i | 0.46 | 6.9* | i | i
CCC(NC(=O)C1(C)CC1(Br)Br)c1ccc(C)cc1 (configuration not stated) | i | i | 0.03 | -9.6 | i | i
COc1ccc(S(=O)(=O)Nc2ccc(O)c3ccccc23)cc1 | i | i | -2.21 | 5.1* | i | i
N=c1n(N)c2ccccc2n1CC(=O)c1ccc(Br)cc1 | i | i | -5.54* | -9.3 | i | i
Cc1cccc(OC(C)C(=O)Nc2cc(Cl)ccc2-n2cncn2)c1 (configuration not stated) | . | . | . | . | . | i
COc1ccc(CNC(=O)c2cc3ccccc3oc2=O)cc1 | i | i | 0.15 | -2.1 | i | i
COc1ccc(C[C@H]2CN3C(=NC[C@@H]3Cc3ccccc3)N2C[C@H](C)NC(=O)CCC2CCCCC2)cc1 | i | i | -7.33* | -21.5 | i | .
Cc1ccccc1N1CCN(S(=O)(=O)c2nnc(NC(=O)c3ccco3)s2)CC1 | i | i | -0.36 | -10.4 | i | i
CC(CNC(=O)c1cccs1)c1ccc([N+](=O)[O-])cc1 (configuration not stated) | i | i | -0.89 | -3.4 | i | i
COc1cc(Nc2c3ccccc3nc3ccccc23)cc(OC)c1OC | i | i | 0.58 | -7.5 | i | i
O=C(Cn1[nH]c(=O)c2ccccc2c1=O)N1CCN(S(=O)(=O)c2ccc(Cl)cc2)CC1 | . | . | . | . | . | i
C/C(=N\N=C(c1ccccc1)c1ccccc1)c1ccco1 | i | i | 1.84 | -14.8 | 7* | i
CN(C)c1ccc(C=c2c3ccccc3n3c2c2ccccc2[n+]3C)cc1 | . | . | . | . | . | i
CCCCn1c(NC(=O)c2ccc(F)cc2)c(C#N)c2nc3ccccc3nc21 | i | i | -1.46 | -14.4 | 6* | .
CSc1ccc(S(=O)(=O)NCC(=O)OCC(=O)N2CCCC2=O)cc1[N+](=O)[O-] | i | i | 0.82 | -20.0 | i | i
Cc1cc(C)c2nc(N3CCN(C)CC3)c(C#N)cc2c1 | i | i | -1.21 | -11.9 | i | i
Clc1ccc2c(N/N=C/c3cccc(Br)c3)ccnc2c1 | i | i | -0.73 | -3.3 | 9* | i
COc1ccc(S(=O)(=O)N2CCC(C(=O)NCC3CC3)CC2)cc1 | i | i | -2.35 | -9.4 | i | i
COc1ccc(Oc2nc(-c3ccccc3)ncc2C(=O)O)cc1 | i | i | -0.02 | -2.6 | i | i
Cc1ccc(CSc2nc3ccccc3c(=O)n2C)cc1 | i | i | -0.61 | -6.0 | i | i
Cc1cccc(N(Cc2cc3ccccc3[nH]c2=O)C(=O)c2cccs2)c1 | i | i | 0.66 | -10.2 | i | i
Cn1c(=O)c2c(nc(N/N=C/c3ccc(OC(=O)c4ccco4)cc3)n2Cc2ccccc2Cl)n(C)c1=O | i | i | -0.53 | -6.0 | 7* | i
CC(=O)c1c(C)[nH]c(C(=O)CN(C)CC(=O)Nc2ccccc2Cl)c1C | . | . | . | . | . | i
